Laboratory results from ChEMBL document CHEMBL1152555, “Design, synthesis and cruzain docking of 3-(4-substituted-aryl)-1,2,4-oxadiazole-N-acylhydrazones as anti-Trypanosoma cruzi agents” (Bioorg Med Chem, 2009).

Columns and labels:
[1] = Cytotoxicity against BALB/c mouse splenocyte assessed as [3H]thymidine incorporation by beta-counting; type: cell-based; settings: splenocytes, read-out: MNCC
Procedure, shortened: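 Splenocytes from BALB/c mice were plated at 5 × 10⁶ cells per well in DMEM with FCS and gentamycin. Each compound was tested at […], in triplicate, from DMSO stock. Cells were given ³H-thymidine at 1 µCi per well for 24 h at 37 °C and 5% CO₂. Incorporation was compared with untreated wells. The reported value is the highest concentration reducing incorporation by less than 10%.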

[2] = tested on: Mus musculus; assay: Toxicity in mouse assessed as general toxicity at 100 mg/kg, ip after 72 hrs; type: organism-based; parameters: dose 100 mg/kg, route intraperitoneal; settings: in vivo
Procedure, shortened: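 Mice received a single intraperitoneal dose of 100 mg/kg. They were watched for 72 h for general toxicity signs, including behavior and feeding, and for survival. Controls received only 100 µL of 30% DMSO:70% H₂O (v/v).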

[3] = tested on: Trypanosoma cruzi; assay: Antitrypanosomal activity against Trypanosoma cruzi Y strain
[4] = tested on: Trypanosoma cruzi; assay: Antitrypanosomal activity against Trypanosoma cruzi trypomastigote Y strain after 24 hrs by trypan blue exclusion assay

## CC(=O)Nc1ccc(/C=N/NC(=O)c2nc(-c3ccccc3)no2)cc1
[1]
  MNTC: 95 µM
[2]
  Activity: Non-toxic
[3]
  IC50: 14.2 µM
[4]; read-out: IC50
  IC50: 3.6 µM
[4]; read-out: pIC50 (converted)
  IC50: 3.63 µM

## Cc1ccc(-c2noc(C(=O)N/N=C/c3ccc(O)cc3)n2)cc1
[1]
  MNTC: < 1.1 µg/mL
[3]
  IC50: 47.8 µM
[4]; read-out: IC50
  IC50: 17.9 µM
[4]; read-out: pIC50 (converted)
  IC50: 17.8 µM

## O=C(N/N=C/c1ccc(O)cc1)c1nc(-c2ccccc2)no1
[1]
  MNTC: 3.3 µg/mL
[3]
  IC50: 78.3 µM
[4]; read-out: IC50
  IC50: 35.7 µM
[4]; read-out: pIC50 (converted)
  IC50: 35.5 µM

## CC(=O)Nc1ccc(/C=N/NC(=O)c2nc(-c3ccc(Cl)cc3)no2)cc1
[1]
  MNTC: 100 µg/mL
[3]
  IC50: > 150 µM

## CC(=O)Nc1ccc(/C=N/NC(=O)c2nc(-c3ccc(F)cc3)no2)cc1
[1]
  MNTC: 33 µg/mL
[3]
  IC50: > 150 µM

## O=C(N/N=C/c1ccc(O)cc1)c1nc(-c2ccc(Cl)cc2)no1
[1]
  MNTC: < 1.1 µg/mL
[3]
  IC50: 21.6 µM
[4]; read-out: IC50
  IC50: 21.2 µM
[4]; read-out: pIC50 (converted)
  IC50: 21.4 µM

## O=C(N/N=C/c1ccc(O)cc1)c1nc(-c2ccc(Br)cc2)no1
[1]
  MNTC: 97 µM
[2]
  Activity: Non-toxic
[3]
  IC50: 19.6 µM
[4]; read-out: IC50
  IC50: 20.5 µM
[4]; read-out: pIC50 (converted)
  IC50: 20.4 µM

## CC(=O)Nc1ccc(/C=N/NC(=O)c2nc(-c3ccc(Br)cc3)no2)cc1
[1]
  MNTC: 33 µg/mL
[3]
  IC50: > 150 µM

## O=C(N/N=C/c1ccc(O)cc1)c1nc(-c2ccc([N+](=O)[O-])cc2)no1
[1]
  MNTC: < 1.1 µg/mL
[3]
  IC50: 25.2 µM
[4]; read-out: IC50
  IC50: 21.3 µM
[4]; read-out: pIC50 (converted)
  IC50: 21.4 µM

## COc1ccc(-c2noc(C(=O)N/N=C/c3ccc(NC(C)=O)cc3)n2)cc1
[1]
  MNTC: 100 µg/mL
[3]
  IC50: > 150 µM

## CC(=O)Nc1ccc(/C=N/NC(=O)c2nc(-c3ccc(C)cc3)no2)cc1
[1]
  MNTC: 30 µM
[3]
  IC50: 9.8 µM
[4]; read-out: IC50
  IC50: 3.9 µM
[4]; read-out: pIC50 (converted)
  IC50: 3.89 µM

## CC(=O)Nc1ccc(/C=N/NC(=O)c2nc(-c3ccc([N+](=O)[O-])cc3)no2)cc1
[1]
  MNTC: 33 µg/mL
[3]
  IC50: > 150 µM

## COc1ccc(-c2noc(C(=O)N/N=C/c3ccc(O)cc3)n2)cc1
[1]
  MNTC: 85 µM
[3]
  IC50: 13.8 µM
[4]; read-out: IC50
  IC50: 32.5 µM
[4]; read-out: pIC50 (converted)
  IC50: 32.4 µM

## O=C(N/N=C/c1ccc(O)cc1)c1nc(-c2ccc(F)cc2)no1
[1]
  MNTC: < 1.1 µg/mL
[3]
  IC50: 21 µM
[4]; read-out: IC50
  IC50: 16.7 µM
[4]; read-out: pIC50 (converted)
  IC50: 16.6 µM

## O=C(N/N=C/c1ccc(O)cc1)c1nc(-c2ccc(O)cc2)no1
[1]
  MNTC: 100 µg/mL
[3]
  IC50: 127 µM
[4]; read-out: IC50
  IC50: 100 µM
[4]; read-out: pIC50 (converted)
  IC50: 100 µM

## CC(=O)Nc1ccc(/C=N/NC(=O)c2nc(-c3ccc(O)cc3)no2)cc1
[1]
  MNTC: 33 µg/mL
[3]
  IC50: > 150 µM

## O=C(Cn1ccnc1[N+](=O)[O-])NCc1ccccc1 [BENZNIDAZOLE]
[1]
  MNTC: 100 µg/mL
[4]; read-out: pIC50 (converted)
  IC50: 5.01 µM

## CN(C)c1ccc(C(=C2C=CC(=[N+](C)C)C=C2)c2ccc(N(C)C)cc2)cc1 [GENTIAN VIOLET]
[1]
  MNTC: < 1 µg/mL
[4]; read-out: IC50
  IC50: 2.1 µM
